The nature of data set [1]: Cytotoxicity against african green monkey Vero cells after 72 hrs by MTT assay. The data set is classed as cell-based. As to conditions: chlorocebus sabaeus. The procedure, abridged: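 After media removal and a PBS wash, dilutions were added with DMSO control, then incubated 72 h at 37 °C, 5% CO2. Cells were washed, given MTT for 3 h in the dark, and solubilized in DMSO 1–2 h. CC50 was extrapolated from plotted % inhibition (100 − % viability) against concentration.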
Background: Tetrazolium assays rely on reduction of a dye to a coloured formazan, in cell work by metabolically active cells.

The nature of data set [2]: Cytotoxicity against human HepG2 cells after 72 hrs by MTT assay. The data set is classed as cell-based.
Data set [3] deals with Mycobacterium tuberculosis. The data set can be described thus: Antitubercular activity Mycobacterium tuberculosis H37Rv assessed as growth inhibition after 30 days by agar microdilution method. Format: functional. The procedure, abridged:
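M. tuberculosis H37Rv (ATCC 27294) grown on L-J medium, harvested in 0.85% saline with 0.05% Tween-80. Compounds, from a DMSO stock, were added as twofold dilutions to Middlebrook 7H10 agar with OADC in tubes. After 30 days of incubation, tubes were compared with untreated H37Rv control tubes. The lowest concentration giving complete inhibition of colonies was reported.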

The subject of a further data set is Escherichia coli. The data set can be described thus: Antibacterial activity Escherichia coli ATCC-25922 assessed as growth inhibition after 24 hrs by twofold serial dilution technique. The data set is classed as functional. As to conditions: ATCC-25922, 24 h. The procedure, abridged:
(§1)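 Tube twofold serial dilution of compounds dissolved in DMSO, under aseptic conditions. Solvent, growth (negative) and drug (ampicillin) controls were run alongside. Tubes were incubated 24 h at 37 °C. MIC was taken as the lowest concentration giving apparent complete inhibition of growth. Strains were first screened by cup plate method.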

For another data set, the system named is Staphylococcus aureus. The data set can be described thus: Antibacterial activity Staphylococcus aureus ATCC-25923 assessed as growth inhibition after 24 hrs by twofold serial dilution technique. The data set is classed as functional. The conditions noted are these: ATCC-25923, 24 h. The procedure, abridged: as §1
The test system of data set [4] is Mycobacterium tuberculosis. The data set can be described thus: Antitubercular activity Mycobacterium tuberculosis H37Rv assessed as growth inhibition after 5 days by MABA method. The data set is classed as functional. As to conditions: for MIC: Mycobacterium tuberculosis, H37Rv, 120 h. The procedure, abridged: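 Log-phase H37Rv was diluted to a final OD550 of 0.05 in Middlebrook 7H9 broth, and compounds in DMSO were added in 96-well plates. After a further 24 h at 37 °C/5% CO2, fluorescence was read (ex 544 nm, em 590 nm). Inhibition was scored against the untreated control, with >90% inhibition counted as active in the initial screen.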

Another data set concerns Bacillus spizizenii. The data set can be described thus: Antibacterial activity Bacillus Bacillus subtilis ATCC 6633 assessed as growth inhibition after 24 hrs by twofold serial dilution technique. As to conditions: ATCC 6633, 24 h. Format: functional. The procedure, abridged:
as §1

The subject of the next data set is Pseudomonas aeruginosa. The data set can be described thus: Antibacterial activity Pseudomonas aeruginosa ATCC-27853 assessed as growth inhibition after 24 hrs by twofold serial dilution technique. Format: functional. The conditions noted are these: ATCC-27853, 24 h. The procedure, abridged: as §1

Values after ≈ are worked out from the molar mass of the structure shown.

As usually defined, the CC50 is the concentration that lowers cell viability or growth by half. The MIC is the smallest concentration in the dilution series that meets the test's criterion for growth inhibition.

Take `S=c1n(CN2CCCCC2)nc(Cc2ccccc2Nc2c(Cl)cccc2Cl)n1/N=C/c1ccccc1`: the CC50 at 72 h in data set [1] and in data set [2] was > 300 µM throughout. For the same molecule, the MIC was 6.25 µM (≈ 3.45 µg/mL) in data set [3]; 12.5 µM (≈ 6.89 µg/mL) with Escherichia coli; 12.5 µM (≈ 6.89 µg/mL) with Staphylococcus aureus; 6.25 µM (≈ 3.45 µg/mL) in data set [4]; 25 µM (≈ 13.8 µg/mL) with Bacillus spizizenii; 25 µM (≈ 13.8 µg/mL) in the data set with Pseudomonas aeruginosa. Further, in data set [4], the “-logMIC” value worked out at 5.204.
Regarding `S=c1n(CN2CCCCC2)nc(Cc2ccccc2Nc2c(Cl)cccc2Cl)n1/N=C/c1ccco1`, the CC50 at 72 h in data set [1] is > 300 µM; in data set [2], 262 µM. For the same molecule, the MIC in data set [3] stood at 6.25 µM (≈ 3.38 µg/mL); in the data set on Escherichia coli, 12.5 µM (≈ 6.77 µg/mL); in the data set with Staphylococcus aureus, 25 µM (≈ 13.5 µg/mL); in data set [4] it was 6.25 µM (≈ 3.38 µg/mL); with Bacillus spizizenii, 25 µM (≈ 13.5 µg/mL); with Pseudomonas aeruginosa, 25 µM (≈ 13.5 µg/mL). Also, the “-logMIC” value in data set [4] was 5.204.

The values are drawn from ChEMBL document CHEMBL3352372, “Design, synthesis and 3D-QSAR studies of new diphenylamine containing 1,2,4-triazoles as potential antitubercular agents” (Eur J Med Chem, 2014).
